Screening results (PubChem)
Most compounds without a hit are left out; they make up all but 2.2% or so of the library.
HKDC1 inhibitor = inhibitors of human hexokinase HKDC1 | AID 493160 | 0.16% of 340,000 active | recombinant HKDC1, G6PDH/diaphorase resazurin coupled fluorescence | inhibition, % at 20 µM | Q2TB90;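 active means inhibition above about 35% when tested at 20 µM, limit read from the data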;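 further: plate controls were DMSO wells with enzyme for no effect and DMSO wells lacking enzyme for full effect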
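test system = in-house recombinant HK5 (HKDC1) enzyme | amount = HKDC1 at 5 µg/mL | control set = DMSO-enzyme wells negative, buffer-substituted wells positive | compound = one dose of 20 µM, 1% DMSO | schedule = reaction time 90 min, room temperature, protected from light | technique = resorufin fluorescence at 613 nm | reagent = glucose with 1 mM ATP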
PfGluPho inh = PfG6PD (Plasmodium falciparum) enzyme inhibition; inhibition, % at 20 µM; PfGluPho enzyme, NADPH resazurin-diaphorase fluorescence; 0.78% of 350,000 active; AID 504690;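 active means inhibition reaching at least a set limit at 20 µM in the primary screen, cut at about 59% in these data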;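 further: 0% = DMSO wells with substrate and 100% = DMSO wells lacking glucose-6-phosphate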
PfM18AAP inh = PfM18AAP enzyme inhibition; inhibition, % at 7.35 µM; AID 1822; 1.2% of 290,000 active; recombinant PfM18AAP, H-Glu-NHMec fluorogenic cleavage;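 active means inhibition above the campaign mean inhibition over all tested compounds plus 3 SD, cut at about 28% in these data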;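 further: 0% = plate median of test compound wells and 100% = 2 mM ZnCl2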
Neddyl block = cullin neddylation inhibition; P61081+Q13564; TR-FRET cullin neddylation, biochemical; inhibition, % at 25 µM; 0.58% of 360,000 active; AID 651699; in the data active means inhibition above about 36%
Neddyl inh conf = cullin neddylation inhibition, confirmation | TR-FRET cullin neddylation biochemical assay | shares compounds with Neddyl block | 13% of 1,800 active | calls only at 25 µM; in the data active means inhibition above about 40%;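 further: neddylation substrate is the cullin 1 ring ligase complex with SKP2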
The depositor's hits bear a star; i = inactive; . = not tested or not shown; + = active, no number.

SMILES | HKDC1 inhibitor | PfGluPho inh | PfM18AAP inh | Neddyl block | Neddyl inh conf
COc1cc2c(C#CCO)c(-c3ccc(C#N)cc3)oc(=O)c2cc1OC | 11 | -8 | . | 75* | +
CCOC(=O)c1c(NC(N)=O)sc(C)c1C | -5 | -11 | 3 | 10 | .
CCCC#Cc1ccc2c(c1)COc1c3ccccc3nn1-2 | 2 | -8 | . | -23 | .
CCCc1cc(C(=O)Nc2sc(C)c(C)c2C(=O)OCC)no1 | -4 | 43 | 35* | . | .
CCCN(CCC)CCCNC(=O)c1cc2c(-c3ccc(OC)c(OC)c3)nn(C)c2s1 | -2 | 2 | 5 | 41* | i
COc1ccc(NS(=O)(=O)c2cccc(C(=O)N(C)Cc3ccc(SC)cc3)c2)cc1 | 4 | -23 | . | 13 | .
COc1ccc(Cl)cc1Nc1nc(N)c2ccccc2n1 | 6 | 12 | 2 | 45* | +
CC(C)NC[C@H](O)c1ccc(O)c(O)c1 | -2 | 33 | . | -8 | .
O=c1cc(-c2ccccc2)c2ccc(O)c(CN3CCCCC3)c2o1 | 7 | -2 | 4 | 50* | i
CCCOc1ccc(F)cc1-c1cc(C(=O)NCc2cc(C(F)(F)F)cc(C(F)(F)F)c2)[nH]n1 | . | . | . | -62 | .
CCOc1cc(/C=N/NC(=O)c2cc(C)n(-c3ccc(F)cc3)c2C)ccc1O | -1 | 17 | 10 | 40* | i
COc1ccccc1NC(=O)CCc1nc2ccccc2s1 | -6 | 17 | -8 | 1 | .
CC(=O)c1cc(-c2ccccc2)n(CCC(=O)NC2CCCC2)c1C | -7 | 7 | 3 | 11 | .
Cc1n[nH]c(C)c1NC(=O)CN1CCN(S(=O)(=O)c2ccc(C(F)(F)F)cc2)CC1 | -2 | -15 | . | -30 | .
O=C(Nc1cccc(F)c1)c1cccnc1NCCc1ccccc1 | 4 | 21 | 3 | 44* | i
Cc1ccc2c(c1)c1c3n2CCN(C(=O)CN2CCN(C)CC2)C3CCC1 (stereo not given) | 9 | 23 | 1 | 34 | .
COc1ccc(CN2CCNC(=O)C2CC(=O)NC2CCCC2)c(C)c1C (stereo not given) | -4 | 12 | 4 | 6 | .
CCc1cc2c3c(c(=O)oc2cc1OCC(=O)OC)CCCC3 | -1 | 2 | 3 | 43* | i
O=C(CN1c2cccc3cccc(c23)S1(=O)=O)N1CCCCC1 | 7 | 1 | . | 42* | +
COc1ccc(Cl)cc1NC(=O)NC(C)C | -2 | 24 | -2 | -4 | .
O=C(NCCc1cccc(C(F)(F)F)c1)C1CCC(=O)N(C2CC2)C1 (stereo not given) | -7 | -4 | -1 | 5 | .
CN(C)S(=O)(=O)c1cccc(NC(=O)c2ccc(S(=O)(=O)N3CCCC3)cc2)c1 | -1 | 4 | . | 4 | .
COCc1cc(C)nc2sc(C(=O)N3CCN(c4ccccc4)CC3)c(N)c12 | 0 | -4 | 5 | 41* | i
COCC(=O)Nc1ccc2c(c1)[C@@H]1C[C@H](CC(=O)OC)O[C@@H](CO)[C@@H]1O2 | . | 7 | . | -7 | .
Cc1c(CCCl)c(Cl)n2c(nc3ccccc32)c1C#N | 14 | -61 | . | . | .
SMILES | HKDC1 inhibitor | PfGluPho inh | PfM18AAP inh | Neddyl block | Neddyl inh conf
Cn1nc(/C=C/c2ccccc2)ccc1=O | -12 | -8 | 5 | 50* | i
COc1cc(-c2cc(C(=O)N3CCN(c4ccccn4)CC3)c3ccccc3n2)cc(OC)c1OC | -4 | 8 | 9 | 42* | i
CC(Oc1ccccc1F)c1ccnc2nc(/N=C/N(C)C)nn12 (stereo not given) | -6 | -5 | -6 | 47* | i
O=C(CCc1c[nH]c2ccccc12)N1CCN(c2ccc(F)cc2)CC1 | -7 | 13 | -2 | -5 | .
O=C(N/N=C/c1c[nH]c2ccccc12)c1cc(Cl)ccc1O | -6 | -11 | 6 | 50* | i
COc1ccc(NC(=O)c2ccccc2N2C(=O)C3C4C=CC(C5CC45)C3C2=O)c(OC)c1 (stereo not given) | -4 | -2 | -3 | 0 | .
COc1ccc2[nH]c(C(=O)O)c(NS(=O)(=O)c3ccc(C)c(C)c3)c2c1 | -4 | -13 | -2 | 40* | i
COc1cc(-c2nnc(CSc3nnc(Nc4ccc(C(C)C)cc4)s3)o2)cc(OC)c1OC | -6 | 17 | 3 | 43* | i
O=C(O)c1ccc(CSc2nnnn2-c2ccc(F)cc2)cc1 | 2 | -13 | -1 | -4 | .
O=S(=O)(O)c1cc(O)c2cc(Nc3ccccc3)ccc2c1 | 22 | 9 | . | 44* | .
CC1CCCC(C)N1C(=O)CN1c2cccc3cccc(c23)S1(=O)=O (stereo not given) | 10 | -7 | . | 51* | +
Nc1c(C(=O)c2ccccc2)sc2snc(SCC(=O)c3ccccc3)c12 | -11 | 26 | 31* | -27 | .
CCOc1cc(/C=C2\CN(CC)C/C(=C\c3ccc(O)c(OCC)c3)C2=O)ccc1O | 15 | 12 | 29* | 4 | .
[O-][n+]1cccc2cccc(O)c21 | 8 | 41 | . | 8 | .
Cc1c(OCc2nn[nH]n2)ccc2c3c(c(=O)oc12)CCC(C)C3 (stereo not given) | 3 | -34 | 7 | 47* | i
CC(=O)Nc1ccc2nc3c(=O)n(C)c(=O)n(C)c3nc2c1 | 18 | 52 | 9 | 80* | .
COc1ccc(NC2CCCN(C(=O)c3ccc(C(C)=O)s3)C2)cc1 (stereo not given) | 6 | -17 | -1 | -18 | .
O=C(O)c1ccc(/C=N/n2c(C3CCCCC3)n[nH]c2=S)cc1 | -4 | 12 | 30* | -1 | .
Cc1ccccc1NC(=O)c1c(C)[nH]c(=S)c(C#N)c1-c1ccc(Cl)cc1 | -3 | 30 | 9 | -161 | .
CC(C(=O)Nc1ccccc1F)N1CCN(C)CC1 (stereo not given) | . | . | 5 | . | .
COC(=O)c1sccc1NC(=O)/C=C/c1ccc(Cl)cc1Cl | -6 | -7 | -2 | 41* | i
C#CCOCCOCCOCCNc1nc(N2CCN(C(=O)CCCCCCCCCCNC(=O)[C@H](CCCCN)n3cc(C[C@@H](C)CC)nn3)CC2)nc(N2CCN(C(=O)CCCCCCCCCCNC(=O)[C@H](CCCN=C(N)N)n3cc(C[C@@H](C)CC)nn3)CC2)n1 | 16 | 52 | . | -3 | .
O=C(c1ccccc1)N(CCO)Cc1cc2cc3c(cc2[nH]c1=O)OCCO3 | -2 | -16 | 3 | 42* | i
COc1ccccc1N/N=C/c1ccc2c(c1)OCO2 | -9 | 15 | 31* | 6 | .
N#Cc1nc(-c2ccc(F)cc2)oc1N1CCN(C(=O)c2ccco2)CC1 | 0 | 3 | 1 | 36 | .
CC(=O)C(Cc1ccccc1)NC(=O)CN1c2cccc3cccc(c23)S1(=O)=O (stereo not given) | 9 | 3 | . | 28* | i
CC(C)(C)c1cc(C(=O)C[n+]2ccc(C(=O)NCCCO)cc2)cc(C(C)(C)C)c1O | -2 | 6 | -10 | -20 | .
CCOC(=O)C1(N(CC)CC)Sc2cc(C)ccc2NC1=O (stereo not given) | 2 | 31 | -3 | -7 | .
COc1ccccc1-c1nnc(N)s1 | -3 | -3 | 0 | 41* | i
